Several values for one entry are separate records, joined by “and”; a condition that tells them apart may be missing. Equal values may be shown once. Activity calls are given as the source filed them. No cut-off for these calls is given here.
Experiments:
Nakaseomyces glabratus [1] = test: Minimum inhibitory concentration against Candida glabrata; assay type: functional
Method in brief: (§1)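 Microbroth dilution assay, modified from a published method, against C. glabrata (fluconazole-resistant strain). MIC values come from duplicate experiments.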

Nakaseomyces glabratus [2] = test: Antifungal minimum inhibitory concentration of compound against Candida glabrata; Inactive; assay type: functional, organism-based; method in brief: as §1
Nakaseomyces glabratus [3] = test: Fungicidal versus fungistatic activity of bifunctional sphingolipids against Candida glabrata at a concentration of 3 ug/mL before dilution replating; growth in media; assay type: functional, organism-based
Nakaseomyces glabratus [4] = test: Fungicidal versus fungistatic activity of bifunctional sphingolipids against Candida glabrata at a concentration of 0.3 ug/mL before dilution replating; growth in media; assay type: functional, organism-based
Nakaseomyces glabratus [5] = test: Fungicidal versus fungistatic activity of bifunctional sphingolipids against Candida glabrata at a concentration of 5 ug/mL before dilution replating; growth in media; assay type: functional, organism-based
Nakaseomyces glabratus [6] = test: Fungicidal versus fungistatic activity of bifunctional sphingolipids against Candida glabrata at a concentration of 6 ug/mL before dilution replating; no fungistatic growth on plate; assay type: functional, organism-based
Nakaseomyces glabratus [7] = test: Fungicidal versus fungistatic activity of bifunctional sphingolipids against Candida glabrata at a concentration of 10 ug/mL before dilution replating; no fungicidal growth on plate; assay type: functional, organism-based
Nakaseomyces glabratus [8] = test: Fungicidal versus fungistatic activity of bifunctional sphingolipids against Candida glabrata at a concentration of 1 ug/mL before dilution replating; growth in media; assay type: functional, organism-based
Nakaseomyces glabratus [9] = test: Fungicidal versus fungistatic activity of bifunctional sphingolipids against Candida glabrata at a concentration of 10 ug/mL before dilution replating; no growth in media; assay type: functional, organism-based
Nakaseomyces glabratus [10] = test: Fungicidal versus fungistatic activity of bifunctional sphingolipids against Candida glabrata at a concentration of 12 ug/mL before dilution replating; no growth in media; assay type: functional, organism-based
Nakaseomyces glabratus [11] = test: Fungicidal versus fungistatic activity of bifunctional sphingolipids against Candida glabrata at a concentration of 5 ug/mL before dilution replating; no growth in media; assay type: functional, organism-based
Nakaseomyces glabratus [12] = test: Fungicidal versus fungistatic activity of bifunctional sphingolipids against Candida glabrata at a concentration of 6 ug/mL before dilution replating; no growth in media; assay type: functional, organism-based
Nakaseomyces glabratus [13] = test: Fungicidal versus fungistatic activity of bifunctional sphingolipids against Candida glabrata at a concentration of 3 ug/mL before dilution replating; no growth in media; assay type: functional, organism-based
Nakaseomyces glabratus [14] = test: Fungicidal versus fungistatic activity of bifunctional sphingolipids against Candida glabrata at a concentration of 1 ug/mL before dilution replating; no (fungicidal, no growth on plate) growth in media; assay type: functional, organism-based
Nakaseomyces glabratus [15] = test: Fungicidal versus fungistatic activity of bifunctional sphingolipids against Candida glabrata at a concentration of 0.3 ug/mL before dilution replating; (fungicidal, no growth on plate) no growth in media; assay type: functional, organism-based
Nakaseomyces glabratus [16] = test: Fungicidal versus fungistatic activity of bifunctional sphingolipids against Candida glabrata at a concentration of 1 ug/mL before dilution replating; no fungistatic growth on plate; assay type: functional, organism-based
Nakaseomyces glabratus [17] = test: Fungicidal versus fungistatic activity of bifunctional sphingolipids against Candida glabrata at a concentration of 3 ug/mL before dilution replating; no fungistatic growth on plate; assay type: functional, organism-based
Nakaseomyces glabratus [18] = test: Fungistatic activity of bifunctional sphingolipids against Candida glabrata at a concentration of 30 ug/mL before dilution replating; no growth in media; assay type: functional, organism-based
Nakaseomyces glabratus [19] = test: Fungistatic activity of bifunctional sphingolipids against Candida glabrata at a concentration of 0.3 ug/mL before dilution replating; growth in media; assay type: functional, organism-based
Nakaseomyces glabratus [20] = test: Fungistatic activity of bifunctional sphingolipids against Candida glabrata at a concentration of 1 ug/mL before dilution replating; growth in media; assay type: functional, organism-based
Nakaseomyces glabratus [21] = test: Fungistatic activity of bifunctional sphingolipids against Candida glabrata at a concentration of 10 ug/mL before dilution replating; growth in media; assay type: functional, organism-based
Nakaseomyces glabratus [22] = test: Fungistatic activity of bifunctional sphingolipids against Candida glabrata at a concentration of 5 ug/mL before dilution replating; growth in media; assay type: functional, organism-based
Nakaseomyces glabratus [23] = test: Fungistatic activity of bifunctional sphingolipids against Candida glabrata at a concentration of 6 ug/mL before dilution replating; growth in media; assay type: functional, organism-based
Nakaseomyces glabratus [24] = test: Fungistatic activity of bifunctional sphingolipids against Candida glabrata at a concentration of 3 ug/mL before dilution replating; growth in media; assay type: functional, organism-based
Nakaseomyces glabratus [25] = test: Fungistatic activity of bifunctional sphingolipids against Candida glabrata at a concentration of 12 ug/mL before dilution replating; growth in media; assay type: functional, organism-based
Nakaseomyces glabratus [26] = test: Fungicidal versus fungistatic activity of bifunctional sphingolipids against Candida glabrata at a concentration of 5 ug/mL before dilution replating; no fungistatic growth on plate; assay type: functional, organism-based
Nakaseomyces glabratus [27] = test: Fungicidal versus fungistatic activity of bifunctional sphingolipids against Candida glabrata at a concentration of 6 ug/mL before dilution replating; growth in media; assay type: functional, organism-based
Nakaseomyces glabratus [28] = test: Fungicidal versus fungistatic activity of bifunctional sphingolipids against Candida glabrata at a concentration of 12 ug/mL before dilution replating no fungistatic growth on plate; assay type: functional, organism-based
Nakaseomyces glabratus [29] = test: Fungicidal versus fungistatic activity of bifunctional sphingolipids against Candida glabrata at a concentration of 10 ug/mL before dilution replating; no fungistatic growth on plate; assay type: functional, organism-based
[30] = Nakaseomyces glabratus, read-out: MIC

Compound: Hexadecyl-trimethyl-ammonium bromide
- MIC (Nakaseomyces glabratus [1]): 5 µg/mL and 14 µM

Compound: CCC[C@@H](O)[C@H](C)N
- MIC (Nakaseomyces glabratus [2]): inactive
- MIC (Nakaseomyces glabratus [1]; [30]): > 100 µg/mL

Compound: NCCCCCCN
- MIC (Nakaseomyces glabratus [2]): inactive
- MIC (Nakaseomyces glabratus [1]; [30]): > 100 µg/mL

Compound: CCC[C@@H](O)[C@@H](N)CO
- MIC (Nakaseomyces glabratus [2]): inactive
- MIC (Nakaseomyces glabratus [1]; [30]): > 100 µg/mL

Compound: C[C@@H](N)[C@H](O)CCCCCCCCCCCCCCC(=O)CCCCCCC[C@@H](OC[C@H]1O[C@@H](O)[C@H](O)[C@@H](O)[C@@H]1O)[C@@H](N)CO
- Activity (Nakaseomyces glabratus [3]): growth in media
- Activity (Nakaseomyces glabratus [4]): growth in media
- Activity (Nakaseomyces glabratus [5]): growth in media
- Activity (Nakaseomyces glabratus [6]): growth in media
- Activity (Nakaseomyces glabratus [7]): growth in media
- Activity (Nakaseomyces glabratus [8]): growth in media
- MIC (Nakaseomyces glabratus [1]; [30]): 10 µg/mL and 15 µM

Compound: C[C@@H]1[C@H](O)[C@@H](C)/C=C/C=C/C=C/C=C/C=C/C=C/C=C/[C@H](O[C@@H]2O[C@H](C)[C@@H](O)[C@H](N)[C@@H]2O)C[C@@H]2O[C@](O)(C[C@@H](O)C[C@@H](O)[C@H](O)CC[C@@H](O)C[C@@H](O)CC(=O)O[C@H]1C)C[C@H](O)[C@H]2C(=O)O
- Activity (Nakaseomyces glabratus [9]): no growth in media
- Activity (Nakaseomyces glabratus [10]): no growth in media
- Activity (Nakaseomyces glabratus [11]): no growth in media
- Activity (Nakaseomyces glabratus [12]): no growth in media
- Activity (Nakaseomyces glabratus [13]): no growth in media
- Activity (Nakaseomyces glabratus [14]): no growth in media
- Activity (Nakaseomyces glabratus [15]): no growth in media

Compound: CCC[C@@H](OC(=O)c1ccccc1)[C@H](COC(=O)c1ccccc1)NC(=O)c1ccccc1
- MIC (Nakaseomyces glabratus [2]): inactive
- MIC (Nakaseomyces glabratus [1]; [30]): > 100 µg/mL

Compound: C[N+](C)(C)CCCCCCCCCCCC[N+](C)(C)C.[Cl-].[Cl-]
- MIC (Nakaseomyces glabratus [2]): inactive
- MIC (Nakaseomyces glabratus [1]; [30]): > 100 µg/mL

Compound: C[C@H](NC(=O)c1ccccc1)[C@@H](CCCCCCCCCCCCCCCCCCCC[C@@H](OC(=O)c1ccccc1)[C@H](C)NC(=O)c1ccccc1)OC(=O)c1ccccc1
- MIC (Nakaseomyces glabratus [2]): inactive
- MIC (Nakaseomyces glabratus [1]; [30]): > 100 µg/mL

Compound: OC(Cn1cncn1)(Cn1cncn1)c1ccc(F)cc1F [FLUCONAZOLE]
- Activity (Nakaseomyces glabratus [4]): growth in media
- Activity (Nakaseomyces glabratus [9]): growth in media
- Activity (Nakaseomyces glabratus [10]): growth in media
- Activity (Nakaseomyces glabratus [16]): growth in media
- Activity (Nakaseomyces glabratus [17]): growth in media
- Activity (Nakaseomyces glabratus [11]): growth in media
- Activity (Nakaseomyces glabratus [12]): growth in media
- MIC (Nakaseomyces glabratus [1]): >=100 ug ml-1
- MIC (Nakaseomyces glabratus [1]; [30]): > 64 µg/mL

Compound: CCCCCCCCCCCCC/C=C/[C@@H](O)[C@@H](N)CO [SPHINGOSINE]
- NA (Nakaseomyces glabratus [18]): Partially active
- Activity (Nakaseomyces glabratus [19]): inactive
- Activity (Nakaseomyces glabratus [20]): inactive
- Activity (Nakaseomyces glabratus [21]): inactive
- Activity (Nakaseomyces glabratus [22]): inactive
- Activity (Nakaseomyces glabratus [23]): inactive
- Activity (Nakaseomyces glabratus [24]): inactive
- Activity (Nakaseomyces glabratus [25]): inactive
- MIC (Nakaseomyces glabratus [1]; [30]): 30 µg/mL and 100 µM

Compound: C[C@@H](N)[C@H](O)CCCCCCCCCCCCCCC(=O)CCCCCCC[C@@H](O)[C@@H](N)CO
- Activity (Nakaseomyces glabratus [3]): growth in media
- Activity (Nakaseomyces glabratus [4]): growth in media
- Activity (Nakaseomyces glabratus [6]): growth in media
- Activity (Nakaseomyces glabratus [10]): growth in media
- Activity (Nakaseomyces glabratus [26]): growth in media
- Activity (Nakaseomyces glabratus [7]): growth in media
- Activity (Nakaseomyces glabratus [8]): growth in media
- MIC (Nakaseomyces glabratus [1]; [30]): 3 µg/mL and 6.2 µM

Compound: NCCCCCCCCCCCCN
- MIC (Nakaseomyces glabratus [1]; [30]): > 100 µg/mL

Compound: C[C@H](N)[C@H](O)CCCCCCCCCCCCCCCCCCCC[C@@H](O)[C@H](C)N
- Activity (Nakaseomyces glabratus [3]): growth in media
- Activity (Nakaseomyces glabratus [4]): growth in media
- Activity (Nakaseomyces glabratus [27]): growth in media
- Activity (Nakaseomyces glabratus [5]): growth in media
- Activity (Nakaseomyces glabratus [28]): growth in media
- Activity (Nakaseomyces glabratus [29]): growth in media
- Activity (Nakaseomyces glabratus [8]): growth in media
- MIC (Nakaseomyces glabratus [1]; [30]): 10 µg/mL and 24 µM
